Laboratory results: ChEMBL document CHEMBL3877264, “Quinolidene-rhodanine conjugates: Facile synthesis and biological evaluation” (Eur J Med Chem, 2017)
In brackets after ≈: the same amount, converted by molar mass.

How the values were obtained:
[1] = test system: Mycobacterium tuberculosis; assay: Growth inhibition of Mycobacterium tuberculosis H37Ra ATCC 25177 at dormant stage at 12.5 ug/ml measured after 12 days by XTT dye based two fold dilution method relative to control; format: functional; conditions: H37Ra ATCC 25177, 288 h, read-out: GI
Aspergillus niger = assay: Antifungal activity against Aspergillus niger NCIM 1196 by standard agar method; format: functional
In short: (§1)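 MICs determined by standard agar method; DMSO as solvent control.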

[2] = test system: Mycobacterium tuberculosis; assay: Growth inhibition of Mycobacterium bovis BCG ATCC 35743 at dormant stage at 0.78 ug/ml measured after 12 days by nitrate reductase dye based two fold dilution method relative to control; format: functional; conditions: BCG str. ATCC 35743, 288 h, read-out: GI
In short: (§2)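 M. bovis BCG was grown in Dubos medium and assayed in Mycobacterium pheli minimal medium (pH 6.6), with compounds from DMSO stocks. Incubation lasted 8 days for active and 12 days for dormant cultures. Viability was read by nitrate reductase at 540 nm against cell-free blanks, with vehicle set as 100% growth. Primary screen was at 30, 10 and 3 µg/ml, in triplicate, mean ± SD. MIC was taken from dose-response curves.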

Pseudomonas fluorescens = assay: Growth inhibition of Pseudomonas fluorescens NCIM 2036 at 30 ug/ml measured after 8 hrs relative to control; format: functional; conditions: NCIM 2036, 8 h, read-out: GI
In short: (§3)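 Bacteria grown in LB at 37 °C and 180 rpm to OD 1. Compounds added to wells, then 0.1% inoculum of 1 OD culture (620 nm). Growth read as OD at 620 nm after 8 h for gram-negative and after 12 h for gram-positive strains.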

[3] = test system: Mycobacterium tuberculosis; assay: Growth inhibition of Mycobacterium tuberculosis H37Ra ATCC 25177 at active stage at 25 ug/ml measured after 8 days by XTT dye based two fold dilution method relative to control; format: functional; conditions: H37Ra ATCC 25177, 192 h, read-out: GI
In short: (§4)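 MTB H37Ra was grown in Dubos medium, then exposed in Mycobacterium pheli minimal medium (pH 6.6) to compounds dissolved in DMSO. The assay ended on day 8 (active) or day 12 (dormant). Viable cells were measured by XTT reduction menadione assay at 470 nm, blank-corrected, relative to vehicle control. Triplicates were expressed as mean ± SD. MIC came from dose-response curves.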

[4] = test system: Mycobacterium tuberculosis; assay: Growth inhibition of Mycobacterium bovis BCG ATCC 35743 at active stage at 12.5 ug/ml measured after 8 days by nitrate reductase dye based two fold dilution method relative to control; format: functional; conditions: BCG str. ATCC 35743, 192 h, read-out: GI
[5] = test system: Mycobacterium tuberculosis; assay: Growth inhibition of Mycobacterium tuberculosis H37Ra ATCC 25177 at active stage at 50 ug/ml measured after 8 days by XTT dye based two fold dilution method relative to control; format: functional; conditions: H37Ra ATCC 25177, 192 h, read-out: GI; in short: as §4
[6] = test system: Mycobacterium tuberculosis; assay: Growth inhibition of Mycobacterium bovis BCG ATCC 35743 at active stage at 1.56 ug/ml measured after 8 days by nitrate reductase dye based two fold dilution method relative to control; format: functional; conditions: BCG str. ATCC 35743, 192 h, read-out: GI; in short: as §2
Staphylococcus aureus [7] = assay: Growth inhibition of Staphylococcus aureus NCIM 2010 at 10 ug/ml measured after 12 hrs relative to control; format: functional; conditions: NCIM 2010, 12 h, read-out: GI; in short: as §3
Staphylococcus aureus [8] = assay: Growth inhibition of Staphylococcus aureus NCIM 2010 at 30 ug/ml measured after 12 hrs relative to control; format: functional; conditions: NCIM 2010, 12 h, read-out: GI; in short: as §3
Aspergillus flavus = assay: Antifungal activity against Aspergillus flavus NCIM 539 by standard agar method; format: functional; in short: as §1
[9] = Selectivity index, ratio of GI50 for HUVEC to MIC for Mycobacterium tuberculosis H37Ra ATCC 25177 at dormant stage
[10] = test system: Mycobacterium tuberculosis; assay: Growth inhibition of Mycobacterium tuberculosis H37Ra ATCC 25177 at active stage at 3.13 ug/ml measured after 8 days by XTT dye based two fold dilution method relative to control; format: functional; conditions: H37Ra ATCC 25177, 192 h, read-out: GI; in short: as §4
[11] = test system: Mycobacterium tuberculosis; assay: Growth inhibition of Mycobacterium bovis BCG ATCC 35743 at active stage at 100 ug/ml measured after 8 days by nitrate reductase dye based two fold dilution method relative to control; format: functional; conditions: BCG str. ATCC 35743, 192 h, read-out: GI
Escherichia coli [12] = assay: Antibacterial activity against Escherichia coli NCIM 2688 measured after 8 hrs; format: functional; conditions: NCIM 2688, 8 h; in short: as §3
[13] = Cytotoxicity against human HeLa cells at 100 ug/ml assessed as growth inhibition measured after 48 hrs by MTT assay relative to control; format: toxicity, cell-based; conditions: read-out: GI
Staphylococcus aureus [14] = assay: Growth inhibition of Staphylococcus aureus NCIM 2010 at 3 ug/ml measured after 12 hrs relative to control; format: functional; conditions: NCIM 2010, 12 h, read-out: GI; in short: as §3
[15] = test system: Mycobacterium tuberculosis; assay: Growth inhibition of Mycobacterium bovis BCG ATCC 35743 at dormant stage at 6.25 ug/ml measured after 12 days by nitrate reductase dye based two fold dilution method relative to control; format: functional; conditions: BCG str. ATCC 35743, 288 h, read-out: GI; in short: as §2
[16] = test system: Mycobacterium tuberculosis; assay: Growth inhibition of Mycobacterium tuberculosis H37Ra ATCC 25177 at dormant stage at 25 ug/ml measured after 12 days by XTT dye based two fold dilution method relative to control; format: functional; conditions: H37Ra ATCC 25177, 288 h, read-out: GI; in short: as §4
[17] = test system: Mycobacterium tuberculosis; assay: Growth inhibition of Mycobacterium tuberculosis H37Ra ATCC 25177 at active stage at 0.78 ug/ml measured after 8 days by XTT dye based two fold dilution method relative to control; format: functional; conditions: H37Ra ATCC 25177, 192 h, read-out: GI; in short: as §4
[18] = test system: Mycobacterium tuberculosis; assay: Growth inhibition of Mycobacterium tuberculosis H37Ra ATCC 25177 at dormant stage measured after 12 days by XTT dye based two fold dilution method; format: functional; conditions: H37Ra ATCC 25177, 288 h; in short: as §4
[19] = Cytotoxicity against primary HUVEC assessed as growth inhibition at 100 ug/ml measured after 48 hrs by MTT assay relative to control; format: toxicity, cell-based; conditions: human, read-out: GI
[20] = Cytotoxicity against human THP1 cells measured after 48 hrs by MTT assay; format: toxicity, cell-based, THP-1
In short: (§5)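 MTT assay with 48 h compound exposure. THP-1 macrophages made by 24 h PMA treatment. Each concentration tested in triplicate in one experiment. % cytotoxicity = (control−test)/(control−blank)×100, with control = cells + DMSO and blank = medium without cells. IC50 from % survival versus concentration plots.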

[21] = Cytotoxicity against human HeLa cells measured after 48 hrs by MTT assay; format: toxicity, cell-based
[22] = test system: Mycobacterium tuberculosis; assay: Growth inhibition of Mycobacterium tuberculosis H37Ra ATCC 25177 at active stage at 1.56 ug/ml measured after 8 days by XTT dye based two fold dilution method relative to control; format: functional; conditions: H37Ra ATCC 25177, 192 h, read-out: GI; in short: as §4
[23] = test system: Mycobacterium tuberculosis; assay: Growth inhibition of Mycobacterium bovis BCG ATCC 35743 at dormant stage at 3.13 ug/ml measured after 12 days by nitrate reductase dye based two fold dilution method relative to control; format: functional; conditions: BCG str. ATCC 35743, 288 h, read-out: GI; in short: as §2
Escherichia coli [24] = assay: Growth inhibition of Escherichia coli NCIM 2688 at 3 ug/ml measured after 8 hrs relative to control; format: functional; conditions: NCIM 2688, 8 h, read-out: GI; in short: as §3
[25] = test system: Mycobacterium tuberculosis; assay: Growth inhibition of Mycobacterium bovis BCG ATCC 35743 at dormant stage at 3 ug/ml measured after 12 days by nitrate reductase dye based two fold dilution method relative to control; format: functional; conditions: BCG str. ATCC 35743, 288 h, read-out: GI; in short: as §2
[26] = Cytotoxicity against […]-differentiated human THP1 cells measured after 48 hrs by MTT assay; format: toxicity, cell-based, THP-1; in short: as §5
[27] = test system: Mycobacterium tuberculosis; assay: Growth inhibition of Mycobacterium bovis BCG ATCC 35743 at active stage at 3.13 ug/ml measured after 8 days by nitrate reductase dye based two fold dilution method relative to control; format: functional; conditions: BCG str. ATCC 35743, 192 h, read-out: GI; in short: as §2

| Structure (SMILES) | inhibition of growth at 12.5 µg/mL [1] | MIC (Aspergillus niger) | inhibition of growth at 0.78 µg/mL [2] | inhibition of growth at 30 µg/mL (Pseudomonas fluorescens) | inhibition of growth at 25 µg/mL [3] | inhibition of growth at 12.5 µg/mL [4] | inhibition of growth at 50 µg/mL [5] | inhibition of growth at 1.56 µg/mL [6] | inhibition of growth at 10 µg/mL (Staphylococcus aureus [7]) | inhibition of growth at 30 µg/mL (Staphylococcus aureus [8]) | MIC (Aspergillus flavus) | Selectivity Index [9] | inhibition of growth at 3.13 µg/mL [10] | inhibition of growth at 100 µg/mL [11] | MIC (Escherichia coli [12]) | inhibition at 48 h, 100 ug/ml [13] | inhibition of growth at 3 µg/mL (Staphylococcus aureus [14]) | inhibition of growth at 6.25 µg/mL [15] | inhibition of growth at 25 µg/mL [16] | inhibition of growth at 0.78 µg/mL [17] | also measured |
| --- | --- | --- | --- | --- | --- | --- | --- | --- | --- | --- | --- | --- | --- | --- | --- | --- | --- | --- | --- | --- | --- |
| Cc1cccc2cc(/C=C3\SC(=S)NC3=O)c(Cl)nc12 | 49.2% | 150 µg/mL (≈ 468 µM) | -16.3% | 59% | 105% | 99.5% | 102% | -33.4% | -9.23% | 12.6% | 100 µg/mL (≈ 312 µM) | 7.8 | 39.9% | 93.2% | > 30 µg/mL | 32.1% | -3.27% | 62.9% | 103% | 20.1% | IC50 [18]: 7.6 µg/mL (≈ 23.7 µM); IC90 [18]: 12.9 µg/mL (≈ 40.2 µM); inhibition at 48 h, 100 ug/ml [19]: 14.9%; GI50 at 48 h [20]: > 100 µg/mL; GI50 at 48 h [21]: > 100 µg/mL; inhibition of growth at 1.56 µg/mL [22]: 29.6%; inhibition of growth at 3.13 µg/mL [23]: -5.18%; inhibition of growth at 3 µg/mL (Escherichia coli [24]): 26.2%; inhibition of growth at 3 µg/mL [25]: -6.23%; GI50 at 48 h [26]: > 100 µg/mL; inhibition of growth at 3.13 µg/mL [27]: -17.7% |
| COc1ccc2nc(Cl)c(/C=C3\SC(=S)NC3=O)cc2c1 | 72.7% | 150 µg/mL (≈ 445 µM) | -31.1% | 70.9% | 90.2% | 96% | 101% | -39.1% | 99.8% | 103% | 100 µg/mL (≈ 297 µM) | 20.8 | 38.4% | 86.3% | > 30 µg/mL | 31.3% | 68.7% | 89.9% | 87.8% | -20.6% | IC50 [18]: 3.3 µg/mL (≈ 9.8 µM); IC90 [18]: 4.7 µg/mL (≈ 14 µM); inhibition at 48 h, 100 ug/ml [19]: 29.4%; GI50 at 48 h [20]: > 100 µg/mL; GI50 at 48 h [21]: > 100 µg/mL; inhibition of growth at 1.56 µg/mL [22]: 23.1%; inhibition of growth at 3.13 µg/mL [23]: -4.93%; inhibition of growth at 3 µg/mL (Escherichia coli [24]): 3.11%; inhibition of growth at 3 µg/mL [25]: -46.3%; GI50 at 48 h [26]: > 100 µg/mL; inhibition of growth at 3.13 µg/mL [27]: 14.9% |
